Data taken from ChEMBL document CHEMBL4373712, “Bioactivatable Pseudotripeptidization of Cyclic Dipeptides To Increase the Affinity toward Oligopeptide Transporter 1 for Enhanced Oral Absorption: An Application to Cyclo(l-Hyp-l-Ser) (JBP485)” (J Med Chem, 2019).
The source made the active and inactive calls. The calls are words filed in the database; no cut-off is given here.

What was measured:
[1] = Ratio of half-life in pH 7.2 phosphate buffer to half-life in Sprague-Dawley rat liver homogenates; assay type: ADME, tissue-based; settings: tissue homogenate
[2] = target: T1, Solute carrier family 15 member 1 (Rattus norvegicus, UniProt P51574); experiment: Ratio of test compound effect to JBP485 effect for substrate activity at PEPT1 in Sprague-Dawley rat jejunum assessed as effective permeability; assay type: ADME, tissue-based
T1 sequence (P51574 whole entry): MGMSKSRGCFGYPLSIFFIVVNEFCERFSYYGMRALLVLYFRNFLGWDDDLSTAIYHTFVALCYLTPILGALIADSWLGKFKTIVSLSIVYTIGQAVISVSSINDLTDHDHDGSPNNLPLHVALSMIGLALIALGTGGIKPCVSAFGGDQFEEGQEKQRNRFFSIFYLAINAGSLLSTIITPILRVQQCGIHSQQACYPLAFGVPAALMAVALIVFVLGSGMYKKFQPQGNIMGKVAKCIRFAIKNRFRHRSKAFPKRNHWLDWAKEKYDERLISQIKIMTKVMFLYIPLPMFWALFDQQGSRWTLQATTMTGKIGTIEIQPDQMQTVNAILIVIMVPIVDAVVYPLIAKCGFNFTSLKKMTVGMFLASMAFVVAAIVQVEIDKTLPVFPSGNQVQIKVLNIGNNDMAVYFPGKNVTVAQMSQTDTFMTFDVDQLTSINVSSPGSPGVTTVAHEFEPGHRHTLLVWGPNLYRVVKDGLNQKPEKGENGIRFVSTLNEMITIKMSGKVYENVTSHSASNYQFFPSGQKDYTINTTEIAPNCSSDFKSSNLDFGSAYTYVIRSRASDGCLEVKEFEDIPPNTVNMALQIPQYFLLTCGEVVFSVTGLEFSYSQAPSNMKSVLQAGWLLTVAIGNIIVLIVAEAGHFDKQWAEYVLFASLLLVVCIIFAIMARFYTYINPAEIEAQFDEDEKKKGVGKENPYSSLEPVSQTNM
Outline: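 In situ single-pass jejunal perfusion in fasted (12 h) male SD rats anaesthetised with urethane 1.5 g/kg i.p. About 10 cm of jejunum was perfused at 0.2 mL/min with pH 6.0 HEPES buffer containing 5 mM compound. Outflow was collected 15–120 min after steady state and assayed by HPLC. Peff was calculated from outlet/inlet concentration and volume ratios and segment radius and length.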

[3] = Oral bioavailability in Sprague-Dawley rat assessed as JBP485 level at 12 mg/kg equiv of JBP485 by UPLC-MS/MS analysis; assay type: ADME, organism-based; settings: in vivo
Outline: (§1)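 Male SD rats, 200-250 g, fasted 12 h with water, n=6. Oral dose of 12 mg/kg as JBP485 equivalent; dose-effect arms at 12 and 100 mg/kg. JBP485 given iv at 6 mg/kg as the reference. Jugular blood taken at 0.083-10 h. Plasma JBP485 by UPLC-MS/MS. Absolute F = (AUCpo×Div)/(AUCiv×Dpo)×100%, using AUC0-t.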

Rattus norvegicus [4] = experiment: (§2) Anti-hepatitis activity in ANIT-induced Sprague-Dawley rat model of liver injury assessed as reduction in serum alanine aminotransferase level at 3.125 to 25 mg/kg, po administered 30 mins prior to ANIT challenge and subsequent dosing at 8, 22, 32, and 46 hrs post ANIT challenge and measured 48 hrs post ANIT challenge; assay type: functional, organism-based
Outline: (§3)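 ANIT (50 mg/kg ip, olive oil) cholestatic liver injury in male SD rats, 6 per group. Oral or ip dosing (UDCA 100 mg/kg po in CMC-Na) at 30 min before and 8, 22, 32 and 46 h after ANIT. Serum collected at 48 h from the abdominal aorta; ALT and AST activities measured with kits.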

[5] = Terminal half-life in Sprague-Dawley rat at 6 mg/kg, iv by UPLC-MS/MS analysis; assay type: ADME, organism-based; settings: in vivo, read-out: beta t1/2 (converted)
Outline: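 Fasted male SD rats given JBP485 6 mg/kg intravenously. Jugular blood sampled 0.083–10 h, plasma by UPLC-MS/MS; n=6.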

[6] = Tmax in Sprague-Dawley rat at 12 mg/kg, po by UPLC-MS/MS analysis; assay type: ADME, organism-based; settings: in vivo
Outline: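 Fasted male SD rats (200–250 g), oral 12 mg/kg (prodrugs calculated as JBP485). Jugular blood 0.083–10 h, centrifuged, plasma JBP485 by UPLC-MS/MS; n=6.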

[7] = target: T2, Solute carrier family 15 member 1 (Homo sapiens, UniProt P46059); experiment: Substrate activity at PEPT1 in human Caco2 cells assessed as inhibition of Gly-Sar uptake by LC-MS/MS analysis; assay type: cell-based
T2 sequence (P46059 whole entry): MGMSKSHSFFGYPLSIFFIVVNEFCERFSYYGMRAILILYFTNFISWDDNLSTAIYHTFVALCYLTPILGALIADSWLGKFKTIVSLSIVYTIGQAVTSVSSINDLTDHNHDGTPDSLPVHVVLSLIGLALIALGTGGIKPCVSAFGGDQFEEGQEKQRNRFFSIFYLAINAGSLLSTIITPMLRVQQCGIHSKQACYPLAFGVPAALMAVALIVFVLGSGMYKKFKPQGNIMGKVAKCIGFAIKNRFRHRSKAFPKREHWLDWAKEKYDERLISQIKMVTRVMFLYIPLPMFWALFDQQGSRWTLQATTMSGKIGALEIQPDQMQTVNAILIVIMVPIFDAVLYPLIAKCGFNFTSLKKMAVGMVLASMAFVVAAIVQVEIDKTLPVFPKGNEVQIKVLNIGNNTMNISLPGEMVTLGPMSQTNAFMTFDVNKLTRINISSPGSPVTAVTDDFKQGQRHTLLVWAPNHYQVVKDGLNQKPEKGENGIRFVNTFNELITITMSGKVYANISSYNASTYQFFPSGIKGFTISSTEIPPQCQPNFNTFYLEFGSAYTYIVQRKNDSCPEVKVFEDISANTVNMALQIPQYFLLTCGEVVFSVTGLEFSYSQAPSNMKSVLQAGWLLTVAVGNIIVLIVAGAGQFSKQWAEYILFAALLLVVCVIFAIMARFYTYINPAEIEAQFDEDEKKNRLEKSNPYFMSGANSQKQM
Outline: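 Caco-2 cells with 0.5 mM Gly-Sar probe substrate and competitor at 0.5–50 mM. IC50 by nonlinear fitting; n=3.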

Rattus norvegicus [8] = experiment: as §2, with “aspartate” for “alanine”, “6.25” for “3.125”; assay type: functional, organism-based; outline: as §3
[9] = Cmax in Sprague-Dawley rat assessed as JBP485 level at 100 mg/kg, po by LC-MS/MS analysis; assay type: ADME, organism-based; design: dose 100 mg/kg, route oral; settings: in vivo; outline: as §1
[10] = Tmax in Sprague-Dawley rat assessed as JBP485 level at 12 mg/kg, po by LC-MS/MS analysis; assay type: ADME, organism-based; settings: in vivo
Outline: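 Male SD rats (200–250 g) fasted 12 h, given JBP485 or prodrug (calculated as JBP485) orally at 12 or 100 mg/kg. Jugular blood sampled 0.083–10 h, plasma JBP485 by UPLC-MS/MS; n=6.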

Row | Ratio [1] | Ratio [2] | F [3] [%] | half-life [5] [min] | Tmax [6] [h] | Ki [7] [mM] | Cmax [9] [nM/ml] | Tmax [10] [h] | Compound | Activity (Rattus norvegicus [4]) | Activity (Rattus norvegicus [8])
1 | 3 to 35 | 6.03 | 50.1 | – | – | – | – | – | CC(C)[C@H](N)C(=O)OC[C@@H]1NC(=O)[C@@H]2C[C@@H](O)CN2C1=O | Active | –
2 | – | – | – | 67.8 | 1.25 | 36 | 95.96 | 1.25 | O=C1N[C@@H](CO)C(=O)N2C[C@H](O)C[C@@H]12 | – | Active
